This is a sample that favours compounds with a hit; in the whole collection about 2.3% have one here.
TRPC4 act = activators of mouse TRPC4 channel, primary screen, Fluo4 calcium, HEK293 TRPC4beta/mu-opioid cells; AID 2237, 2010; 0.49% of 310,000 active; Fluo4 calcium fluorescence; hits give high values; B-score at 10 µM;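 active = B-score above 5 SD of library B-scores, and initial fluorescence ratio not above library mean plus 5 SD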;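 also: positive B-score marks a calcium rise read as TRPC4 activation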
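Assay system: HEK293 stable line with TRPC4beta plus mu-opioid receptor. Times: dye 45 min RT, read 110 s. Measured by: kinetic Fluo4 calcium fluorescence. Measure: B score of integrated ratio. Controls: assay buffer as low control, maximal DAMGO as high control.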
TRPC4 PAM = positive allosteric modulators of TRPC4, primary screen, cell-based, mouse TRPC4beta, HEK293 mu-opioid, Fluo-4 calcium; 0.42% of 310,000 active; AID 2227, 2009; B-score at 10 µM; DAMGO EC20, Fluo-4 Ca2+ flux; hits give high values;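 active = B-score of calcium response area above 5 SD of library B-scores, with initial fluorescence ratio within 5 SD of library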;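 also: B-score of integrated fluorescence ratio over time as area under calcium response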
TRPC4 inh = inhibitors of mouse TRPC4 channel, primary screen, Fluo4 calcium, HEK293 TRPC4beta/mu-opioid cells; AID 2247, 2010; B-score at 10 µM; 0.39% of 300,000 active; Short transient receptor potential channel 4 (Mus musculus), Q9QUQ5; DAMGO-evoked Fluo4 calcium flux; hits give low values;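 active = B-score over 3 SD under the library average, no early fluorescence shift, positive overall ratio signal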
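Test system – stable TRPC4beta/mu-opioid receptor HEK293 cells · Probe or stimulus – DAMGO, a submaximal dose followed by a maximal one · Dosing – one concentration per compound · Signal – Fluo4 calcium fluorescence by kinetic imaging, 5 s 1 Hz baseline · Evaluation – per-well B score of integrated baseline-normalized Fluo4 ratio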
TRPC6 inh = mouse TRPC6 channel inhibitors, primary screen, cell-based, HEK293, membrane potential dye | Short transient receptor potential channel 6 (Mus musculus), Q61143 | ACh-evoked depolarization; hits give low values | B-score at 10 µM | 1.1% of 310,000 active | AID 2553, 2010;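 active = B-score under library mean minus 3 SD, initial fluorescence not abnormally high, positive integrated signal ratio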;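 also: B-score derived from integrated fluorescence ratio over the kinetic read; more negative B-score means stronger inhibition of depolarization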
Target sequence (Q61143 whole entry, looked up): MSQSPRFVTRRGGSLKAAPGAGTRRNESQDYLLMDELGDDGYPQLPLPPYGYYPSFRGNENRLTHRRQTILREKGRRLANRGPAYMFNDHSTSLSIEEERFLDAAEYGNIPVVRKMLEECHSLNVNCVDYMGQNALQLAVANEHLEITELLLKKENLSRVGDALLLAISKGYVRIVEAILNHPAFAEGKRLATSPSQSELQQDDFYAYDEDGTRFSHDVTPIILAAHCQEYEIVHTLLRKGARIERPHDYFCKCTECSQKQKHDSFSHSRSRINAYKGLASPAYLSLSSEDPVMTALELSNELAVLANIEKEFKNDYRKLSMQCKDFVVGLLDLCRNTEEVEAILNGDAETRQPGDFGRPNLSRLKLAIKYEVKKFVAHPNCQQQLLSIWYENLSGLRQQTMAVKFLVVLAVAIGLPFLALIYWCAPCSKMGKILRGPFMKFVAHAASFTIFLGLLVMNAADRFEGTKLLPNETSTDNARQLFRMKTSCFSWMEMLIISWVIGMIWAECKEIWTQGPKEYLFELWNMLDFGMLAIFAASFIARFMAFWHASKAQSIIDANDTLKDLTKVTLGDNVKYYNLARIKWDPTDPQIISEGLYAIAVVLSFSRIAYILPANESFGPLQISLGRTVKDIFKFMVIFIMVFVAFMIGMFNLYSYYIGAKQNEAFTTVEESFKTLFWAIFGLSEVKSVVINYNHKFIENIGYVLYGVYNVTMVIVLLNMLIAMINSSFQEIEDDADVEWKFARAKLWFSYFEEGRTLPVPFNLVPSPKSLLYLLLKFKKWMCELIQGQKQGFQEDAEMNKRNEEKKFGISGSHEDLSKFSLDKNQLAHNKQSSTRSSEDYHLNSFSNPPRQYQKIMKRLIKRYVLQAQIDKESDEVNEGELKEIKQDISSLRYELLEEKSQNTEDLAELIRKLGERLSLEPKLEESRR
TRPC6 act = mouse TRPC6 channel activators, primary screen, cell-based, HEK293, membrane potential dye. Short transient receptor potential channel 6 (Mus musculus), Q61143. AID 2550, 2010. HEK293-TRPC6 membrane potential dye fluorescence; hits give high values. 0.13% of 310,000 active. B-score at 10 µM;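 active = B-score of the integrated fluorescence ratio above library mean plus 3 SD, and starting fluorescence ratio within library mean plus 5 SD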;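 also: higher score means more depolarization so channel activation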
TRPC4 spec 2 = second check of whether TRPC6 inhibitors also affect mouse TRPC4. inhibition, % at 10 µM. HEK293 TRPC4/MOR, membrane potential dye fluorescence; channel activated by saturating DAMGO dose. AID 2776. shares compounds with TRPC6 inh. 42% of 920 active;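 active = compounds whose fluorescence signal differed from control wells by over 3 SD, either direction, in both duplicate plates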
TRPC4 spec = mouse TRPC4 modulation by TRPC6 hits, confirmation, selectivity assay for TRPC6 inhibitor project, cell-based, HEK293 TRPC4/mu-opioid, membrane potential dye. shares compounds with TRPC6 inh. membrane potential fluorescence. activity change, negative = inhibition, % at 10 µM. 61% of 920 active;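 active = rise or fall in signal beyond 3 SD of buffer-only wells in both replicate plates, either sign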;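 also: integrated kinetic ratio of fluorescence range over baseline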
HEK293 MPD ctr 2-1 = nonspecific membrane potential effects, parental HEK293, confirmation, counter-screen for TRPC6 inhibitor project, cell-based, second counter screen. AID 2779, 2010. parental HEK293 membrane potential dye fluorescence; maximal acetylcholine challenge after compound addition. shares compounds with TRPC6 inh. 31% of 920 active. signal change vs control, % at 10 µM;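 active = membrane potential signal moving either way by over 3 SD of the maximum-effect control, in both duplicate plates, meaning non-specific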
HEK293 MPD ctr-1 = membrane potential modulation in parental HEK293, confirmation, counter-screen for TRPC6 inhibitor project, cell-based. shares compounds with TRPC6 inh. parental HEK293 membrane potential dye fluorescence. membrane potential signal change, % at 10 µM. 60% of 920 active. AID 2780, 2010;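 active = membrane potential signal shifting up or down by more than 3 SD of buffer-only wells, on both duplicate plates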
HEK293 MPD ctr-2 = parental HEK293 membrane potential modulation, confirmation, counter-screen for TRPC6 modulator project, cell-based. shares compounds with TRPC6 inh. membrane potential dye fluorescence. membrane potential signal change, % at 10 µM. 51% of 2,400 active;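 active = membrane potential signal moves up or down beyond 5 SD from buffer-only wells, on both duplicate plates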
HEK293 MPD ctr 2-2 = second check of TRPC6 modulator effects in parental HEK293 cells; 14% of 2,400 active; membrane potential dye fluorescence; after compound, maximal acetylcholine stimulation; inhibition, % at 10 µM; shares compounds with TRPC6 inh;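 active = membrane potential signal drops by more than 5 SD from the mean control signal, in both duplicate plates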;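 also: plate controls were acetylcholine ECmax control wells for no effect and buffer only wells for full effect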
TRPC4/MOR mod = TRPC4 modulation by TRPC6 hit compounds, confirmation, selectivity assay for TRPC6 modulator project, cell-based, HEK293 TRPC4/mu-opioid, membrane potential dye, mouse; shares compounds with TRPC6 inh; membrane potential fluorescence; percent change from control (negative = decrease, positive = increase), % at 10 µM; 69% of 2,400 active; AID 488927, 2010;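 active = membrane potential signal moved up or down beyond 5 SD of buffer control wells, in both duplicate plates, actives on both sides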;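 also: plate controls were assay buffer wells for no effect and DAMGO maximal-effect wells for full effect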
TRPC4 ctr inh 2 = mouse TRPC4 off-target activity of TRPC6 modulators, second screen. shares compounds with TRPC6 inh. HEK293 TRPC4/mu-opioid, membrane potential dye fluorescence; stimulated with maximal-effect DAMGO. inhibition, % at 10 µM. 55% of 2,400 active;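 active = drop in membrane potential signal beyond 5 SD of the control wells in both duplicate plates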;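 also: TRPC4 counter screen for TRPC6 hits run under conditions tuned for TRPC6 not TRPC4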
TRPC6 block conf = mouse TRPC6 channel inhibitors, confirmation, HEK293 cells, membrane potential dye, duplicate. shares compounds with TRPC6 inh. ACh-evoked depolarization. inhibition, % at 10 µM. 43% of 3,300 active. AID 488960, 2010;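 active = fluorescence ratio falls more than 5 SD below the full-stimulation control mean, in both duplicate runs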;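 also: integrated fluorescence ratio of peak minus minimum over baseline after agonist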
TRPC6 act confirm = mouse TRPC6 channel activators, confirmation, HEK293 cells, membrane potential dye, duplicate | HEK293-TRPC6 membrane potential dye fluorescence, FDSS | activation, % at 10 µM | shares compounds with TRPC6 inh | 11% of 2,800 active;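 active = ratio signal rise beyond 5 SD above unstimulated control wells' mean, seen in both duplicate runs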;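 also: plate controls were buffer EC0 wells for no effect and acetylcholine ECmax response for full effect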
Active calls of the source: *; i = inactive; / = no result shown; ! = a repeat was not active.

SMILES | TRPC4 act | TRPC4 PAM | TRPC4 inh | TRPC6 inh | TRPC6 act | HEK293 MPD ctr-2 | HEK293 MPD ctr 2-2 | TRPC4/MOR mod | TRPC4 ctr inh 2 | TRPC6 block conf | TRPC6 act confirm | others
Nc1nc(Nc2cccc(F)c2)nc2ccccc12 | i | i | i | -13* | i | / | / | / | / | 90.2%* | i | TRPC4 spec 2=22.5%*;TRPC4 spec=-33.0%*;HEK293 MPD ctr 2-1=-37.0%*;HEK293 MPD ctr-1=-493.0%*
COC(=O)c1[nH]c2ccccc2c1NC(=O)CN1CCN(Cc2ccc3c(c2)OCO3)CC1 | i | i | i | -5.62* | i | i | i | i | 66.0%* | 57.0%* | i
CN(C)CCCN(C(=O)c1ccco1)c1nc2ccc(F)cc2s1 | i | i | i | -5.57* | i | -149.5%* | 78.5%* | -39.0%* | 84.5%* | 63.5%* | i
COc1ccc(Cl)cc1NC(=O)CN(C)C(=O)c1cn(-c2ccccc2)nc1-c1cccnc1 | i | i | i | i | i | / | / | / | / | / | /
Cc1cc(=O)[nH]c(-c2ccccc2OC(F)(F)F)n1 | i | i | i | i | i | / | / | / | / | / | /
Cn1cc(C(=O)Nc2ccc(Cl)c(Cl)c2)cn1 | i | i | i | i | i | / | / | / | / | / | /
COc1ccc(N=c2cc(-c3ccc(O)cc3)oc3ccccc23)cc1 | i | i | i | -6.07* | i | -93.5%* | i | -28.0%* | 64.0%* | 41.0%* | i
C=CCC1(N(C(C)=O)c2ccccc2C)CCCCC1 | i | i | i | -9.38* | i | / | / | / | / | i | i | TRPC4 spec 2=i;TRPC4 spec=-0.4%*;HEK293 MPD ctr 2-1=i;HEK293 MPD ctr-1=0.5%*
CCOc1ccccc1Nc1ncnc2ccc(Br)cc12 | i | i | i | i | i | / | / | / | / | / | /
CC(C)c1nnc(NC(=O)c2cccs2)s1 | i | i | i | i | i | / | / | / | / | / | /
CN1CCc2c(sc3nc(SCC(N)=O)n(-c4ccc(Cl)cc4)c(=O)c23)C1 | i | i | i | i | i | / | / | / | / | / | /
CCN(CC#CCC(O)(c1ccccc1)C1CCCC1)C(C)C (stereo not drawn) | i | i | i | -5.58* | i | 188.0%* | i | 33.5%* | i | 55.5%* | /
CC(C)C(O)(C#CCN1CCCC1)c1ccccc1 (stereo not drawn) | i | i | i | -5.94* | i | i | 64.5%* | 11.0%* | i | 67.5%* | /
Cc1cc(=O)n2c3ccccc3n(CC(O)CN3CCCCC3)c2c1C#N (stereo not drawn) | i | i | i | -8.33* | i | / | / | / | / | 63.4%* | i | TRPC4 spec 2=50.5%*;TRPC4 spec=-21.3%*;HEK293 MPD ctr 2-1=i;HEK293 MPD ctr-1=-365.0%*
O=C(NCc1ccc2c(c1)OCO2)c1ccc(NC(=O)C2CCCO2)cc1 (stereo not drawn) | i | i | i | i | i | / | / | / | / | / | /
CCN(CC)CCOC(=O)C1(c2ccccc2)CCCC1 | i | i | i | -9.16* | i | / | / | / | / | 74.3%* | / | TRPC4 spec 2=i;TRPC4 spec=16.5%*;HEK293 MPD ctr 2-1=-2.5%*;HEK293 MPD ctr-1=15.2%*
CC1CCC(C(C)C)C(OCC[N+](C)(C)C)C1 (stereo not drawn) | i | i | i | -7.73* | i | / | / | / | / | 79.5%* | i | TRPC4 spec 2=i;TRPC4 spec=i;HEK293 MPD ctr 2-1=4.5%*;HEK293 MPD ctr-1=i
CN(C)CCCN(C(=O)c1cc2ccccc2oc1=O)c1nc2ccc(F)cc2s1 | i | i | i | i | i | / | / | / | / | / | /
CCOC(=O)c1cnc2c(Cl)cccc2c1NCCCN1CCOCC1 | i | i | i | -6.34* | i | -187.0%* | i | -30.5%* | 38.0%* | 44.0%* | i
COC(=O)C1CCN(Cc2ccc(C)cc2)CC1 | i | i | i | i | i | / | / | / | / | / | /
COc1ccc(Nc2cc(C)nc3ccccc23)cc1 | i | i | -6* | -5.09* | i | -131.5%* | i | -21.0%* | 48.5%* | i | i
COC(=O)c1[nH]c2ccc(C)cc2c1NC(=O)CCN1CCN(C2CCCCC2)CC1 | i | i | i | i | i | / | / | / | / | / | /
CC(=O)Nc1ccc(NC(=O)C(C)OC(=O)CCCN2C(=O)c3cccc4cccc(c34)C2=O)cc1 (stereo not drawn) | i | i | i | i | i | / | / | / | / | / | /

Screening data deposited in PubChem BioAssay by Johns Hopkins Ion Channel Center.
